ChEMBL document CHEMBL4513216, “Probing the Open Global Health Chemical Diversity Library for Multistage-Active Starting Points for Next-Generation Antimalarials” (ACS Infect Dis, 2020)

test: Toxicity liver stage against HepG2, at 10uM; assay type: cell-based; set-up: test concentration 10 uM, cell line HepG2-A16-CD81EGFP; conditions: human, HepG2-A16-CD81EGFP cells; read-out: INHIBITION
Method in brief: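 Uninfected HepG2-A16-CD81EGFP cells, 3 × 10^3 per well, 1536-well, plated on prespotted compound at 10 μM final, parasite-free screening media added to match infected plates; puromycin 10 μM positive, DMSO 0.5% negative; run in parallel with 48 h PbLuc assay at 37 °C, 5% CO2; viability by CellTiter-Glo luminescence, normalized to controls.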

Row | SMILES | cytotoxicity at 10 µM [%]
1 | Nc1ncncc1-c1noc([C@@H]2CCCN2Cc2cccnc2)n1 | -7.29
2 | CS(=O)(=O)NC[C@H]1OC[C@@H]2CCN(C(=O)c3cccnc3)C[C@@H]21 | 5.31
3 | COCC(=O)N1C[C@H]2CC[C@@]3(N=C(c4ccccc4)NC3=O)[C@H]2C1 | 3.83
4 | Cc1cs/c(=N\C(=O)c2c3c(nc4onc(C)c24)CCC3)[nH]1 | 1.26
5 | CCCNC(=O)c1sccc1N(C)S(=O)(=O)c1ccc(Cl)cc1 | 9.22
6 | O=S(=O)(C1CC1)N1CCO[C@H]2[C@H](OCC3CCCC3)CC[C@@H]21 | -5.58
7 | COCCO[C@H]1CCN(C(=O)c2ccno2)[C@H]1Cc1cnn(C)c1 | -5.45
8 | Cn1cc(S(=O)(=O)NCc2ccc(F)cc2)cn1 | 1.25
9 | O=C1CCOC[C@]2(CN(Cc3ccccc3)C[C@H]2c2ccccc2F)N1 | -1.02
10 | CC(=O)N1CCCC1c1nc(CN(C)C(=O)C(C)C)cc(N(C)C)n1 (stereo not drawn) | -2.62
11 | CS(=O)(=O)N[C@@H]1CN(Cc2ccc3ncccc3c2)C[C@H]1O | -4.34
12 | Cn1nccc1CN1CCOC(c2ccc(-c3cncnc3)cn2)C1 (stereo not drawn) | 3.27
13 | Cc1cc(Oc2ccccc2)nc(C2CCN(CCO)CC2)n1 | -1.99
14 | CN(C)c1ncc(CN2CCOC(C(=O)Nc3ccccc3)C2)cn1 (stereo not drawn) | -3.14
15 | CN(C)c1cccc(C2CCCN2c2nc3c(cnn3C)c(=O)[nH]2)c1 (stereo not drawn) | 0.91
16 | CCN(Cc1cnn(C)c1)S(=O)(=O)c1ccc(NC(=O)C(C)(C)C)cc1 | 0.165
17 | COc1cccc(COCC(=O)NC(C(N)=O)c2ccccc2)c1 (stereo not drawn) | -3.73
18 | CC(=O)NCC1CN(c2ccc3c(Cl)ccnc3c2F)CCO1 (stereo not drawn) | 5.29
19 | CC(=O)N1CCC[C@H]1C(=O)N(C)CCCOc1ccccc1 | -1.18
20 | Cn1cc(Br)cc(NC(=O)CC2CCC2)c1=O | -8.15
21 | O=C(CN1CCOC(Cn2cncn2)C1)NC(C1CC1)C1CC1 (stereo not drawn) | -49.5
22 | O=C(COCC1CC1)Nc1cc(-c2ccc(Br)s2)n[nH]1 | -155

Row | SMILES | cytotoxicity at 10 µM [%]
23 | O=C(Nc1nnn[nH]1)c1ccc(I)c(F)c1 | -2.56
24 | CCC(NC(=O)CNC(=O)OC)c1cc(F)ccc1F (stereo not drawn) | -5.03
25 | FC(F)(F)COc1ccc(CSCc2ccon2)cn1 | -4.52
26 | CC(=O)c1cccc(S(=O)(=O)N2CCC(c3noc(C)n3)CC2)c1 | 7.85
27 | COc1ccc(CNc2cccnc2-n2cccn2)cc1OC | 7.25
28 | O=C(CN1CCN(CCO)CC1)NC(C1CC1)C1CC1 | -6.56
29 | CCC[C@@H](NC(N)=O)C(=O)N1CCc2c(Cl)cccc2C1 | 5.79
30 | N#Cc1ccc(CNCC2CCN(CCO)CC2)cc1 | -9.7
31 | CCS(=O)(=O)N1Cc2cncn2CC(C(=O)NCC2CC2)C1 (stereo not drawn) | -97.6
32 | Cc1ccc(N2C[C@H]3OCC[C@H]3[C@H](C(=O)NCc3ccco3)C2)nn1 | -67.4
33 | COCC(=O)N1CCC2(CC1)CN(c1cncnc1)C(=O)CO2 | -78.6
34 | Cc1noc([C@@H]2CCO[C@@H]3CCN(Cc4cccs4)C[C@@H]32)n1 | -74.6
35 | CC(C)NC(=O)C1CN(C(=O)COc2ccccc2)CC12CCOCC2 (stereo not drawn) | -78.3
36 | CCc1nc(C)c(C(=O)N2CCNCC2C(=O)NCc2ccncc2)o1 (stereo not drawn) | -3.64
37 | Fc1ccc(N2CCCN(Cc3ccc(-c4cc[nH]n4)o3)CC2)cc1 | 0.898
38 | CC(C)CCn1cc(C(C(=O)O)N2CCC(c3ccncc3)CC2)cn1 (stereo not drawn) | 3.34
39 | COC[C@]1(O)CCN(C2CCN(c3ccc(OC)cc3)CC2)CC1(C)C | -3.17
40 | COc1ccccc1CN1C(=O)O[C@@H]2CN(c3nc(C)cc(C)n3)C[C@@H]21 | 0.819
41 | OCC1(O)CCN(c2ncccc2C(F)(F)F)CC1 | -13.6
42 | Cc1ccc([C@@H]2CN(S(=O)(=O)N3CCC(C)CC3)C[C@H]2N(C)C)cc1 | -3.59
43 | CC(=O)N[C@@H]1CN(C(=O)c2cnccn2)C[C@H]1c1ccc(C)cc1 | 6.62
44 | O=C(Nc1ccccc1CCO)c1cccc(CN2CC[C@H](O)C2)c1 | 8.77

Row | SMILES | cytotoxicity at 10 µM [%]
45 | CC(=O)NCc1nc(CC(C)C)nn1-c1cccc(C)c1 | 6.54
46 | Cc1ccccc1C(CC(=O)NCC(N)=O)c1ccccc1 (stereo not drawn) | 5.17
47 | O=C1CC[C@H]2CN(Cc3cccnc3)CC[C@H]2N1CCc1c[nH]cn1 | -1.36
48 | O=C(c1ccc(S(=O)(=O)N2CCSCC2)cc1)N1CCCCCC1 | 13.9
49 | CN(Cc1cc(-c2ccncc2)no1)C(=O)[C@@H]1CSCN1C | -2.62
50 | Cc1ccc2c(C)c(C(=O)NCc3csc(N)n3)oc2c1 | -2.83
51 | O=C(NCC(O)c1cccc(F)c1)C1CCN(C(=O)C2CCC2)CC1 (stereo not drawn) | 4.43
52 | Cc1ccc(CCNc2nc(-c3ccncc3)nc3c2CCNCC3)o1 | -132
53 | COCCCN(Cc1cnc(-c2ccccn2)nc1)C1CCN(C)CC1 | -0.988
54 | Cc1nc(NC(=O)C(C)N2CCN(c3ccccc3F)CC2)sc1C (stereo not drawn) | -0.879
55 | Cc1cc2c(c(-c3cnccn3)c1)OC(CN)C2 (stereo not drawn) | -5.13
56 | CCC(CO)N(Cc1ccccn1)C(=O)c1ccc(F)c(F)c1 (stereo not drawn) | -0.273
57 | CC(=O)N1CCN(Cc2ccc(Cl)c(F)c2)CC(O)C1 (stereo not drawn) | -1.48
58 | NC(=O)c1cccc(CC2CCN(C(=O)CO)C2)c1 (stereo not drawn) | -23.7
59 | Cc1ccc(C#N)c(N2CCC(c3nccn3Cc3cscn3)CC2)n1 | -6.96
60 | CC(=O)N1CCCCC1c1cc(C(=O)N2CCOCC2)[nH]n1 (stereo not drawn) | -3.68
61 | Cc1cnc(CN2CCN(c3ccc4nncn4n3)C(C)C2)cn1 (stereo not drawn) | -2.21
62 | Cc1cccc(CN(Cc2nc3c(cnn3C)c(=O)[nH]2)C2CC2)c1 | 0.914
63 | CC(C)c1nn(C)c(N2CCOCC2)c1CNC(C)c1ccccn1 (stereo not drawn) | -6.56
64 | O=C(NCCN1CCOCC1)c1scnc1Cl | -2.09
65 | Cc1ccc(OCCN(C)Cc2nc3c(cnn3C)c(=O)[nH]2)cc1 | -3.44
66 | Cc1nn(C)c(C)c1CC(=O)N1CCCC(n2ccnc2C)C1 (stereo not drawn) | -5.36

Row | SMILES | cytotoxicity at 10 µM [%]
67 | O=C(C1CCCCC1)N1CCN(Cc2nc(-c3ccco3)no2)CC1 | -1.01
68 | Cc1nnc(C(C)N2CCCN(Cc3ccc(C#N)cc3)CC2)o1 (stereo not drawn) | -11.1
69 | c1ccc(Cc2nnc(CN3CCCCC3Cn3cncn3)o2)cc1 (stereo not drawn) | -20.4
70 | NC(=O)C1CCCN(C(=O)c2cccc(OCc3cscn3)c2)C1 (stereo not drawn) | -7.98
71 | Cc1ccccc1-c1noc(CN2CCOC(Cn3cccn3)C2)n1 (stereo not drawn) | -5.04
72 | O=C(c1cnc2c(cnn2C2CCCC2)c1)N1CCN(CCO)CC1 | -17.2
73 | Cc1ccnn1-c1ccc(C(=O)N2CCCC(n3ccnc3)C2)cc1 (stereo not drawn) | -18.2
74 | O=C(Cc1n[nH]c2ccccc12)N1CCCC1Cn1cccn1 (stereo not drawn) | -14.7
75 | Cc1cc2n(n1)CC(CNCc1ccccc1Cn1cccn1)CN2 (stereo not drawn) | -13.3
76 | c1ccc(Cc2noc(CN3CCOC(Cn4cccn4)C3)n2)cc1 (stereo not drawn) | -6.67
77 | Cc1cc(C)n(C2CCCN(C(=O)c3cccc4c3OCO4)C2)n1 (stereo not drawn) | -3.88
78 | Cc1csc(C2CCCN(C(=O)c3c[nH]c(C)n3)C2)n1 (stereo not drawn) | -17
79 | COc1cc(C(=O)N2CCCC(c3cc(C)[nH]n3)C2)ccc1C (stereo not drawn) | -17.5
80 | CCOCC(O)CN1CCN(C(=O)C(C)(C)CC)CC1 (stereo not drawn) | -20.7
81 | O=C(c1cc2c(F)cccc2[nH]1)N1CCC(Nc2cccnn2)CC1 | -19.3
82 | COCCCNC(=O)N1CCCC(c2nncn2C)C1 (stereo not drawn) | -19.7
83 | Cc1nn(C)c(C)c1C1CCCN1Cc1noc(C2CC2)n1 (stereo not drawn) | -6.95
84 | N#Cc1ccccc1OCCN1CCC(N2CCNC2=O)CC1 | -8.58
85 | CC(=O)N1CCCN(C(=O)c2csc(-c3ccc(C)cc3C)n2)CC1 | 20.8
86 | CCc1nc(C)ncc1C(=O)N1CCCC(n2nc(C)nc2C)C1 (stereo not drawn) | -8.47
87 | Cc1cc2n(n1)CC(CNCc1ccnc(-n3ccnc3C)c1)CN2 (stereo not drawn) | -4.95
88 | CCCOc1ccc(CNC(=O)N2CCC(C(N)=O)C2)cc1 (stereo not drawn) | -5.87

Row | SMILES | cytotoxicity at 10 µM [%]
89 | CCn1cc(CN2CCCN(C(=O)c3sccc3C#N)CC2)cn1 | -6.41
90 | N#Cc1cccc(S(=O)(=O)NC2CCN(Cc3ccccc3)C2=O)c1 (stereo not drawn) | -7.18
91 | CCOC1CCCN(C(=O)c2cnc3c(cnn3C3CCCC3)c2)C1 (stereo not drawn) | -3.74
92 | Cc1ncsc1C(=O)NC1CCN(CCC(N)=O)CC1 | -10.2
93 | O=S(=O)(CCCN1CCCC1Cn1cccn1)c1ccccc1 (stereo not drawn) | -5.18
94 | COc1ccc(-c2cnc(N)nc2C2CCCNC2)cc1 (stereo not drawn) | -1.51
95 | CN(C)[C@@H]1CN(Cc2cccnc2)C[C@H]1c1cn(C)c2ccccc12 | 1.44
96 | COc1ccc(CN(Cc2ccccn2)Cc2cncn2C)cc1 | 9.65
97 | COCC1CN(C(=O)c2cccc(C)n2)Cc2nccn2C1 (stereo not drawn) | -103
98 | COc1ccc(CN2C[C@@H]3COC[C@]3(COc3cccnc3)C2)cc1 | -18.4
99 | O=C(NC1CC1)N1CCn2c(Cn3cccn3)cnc2C1 | -72.8
100 | Cc1nc(CN2CCC(O)(c3ccccc3F)CC2)c2ccccn12 | 2.45
101 | CCS(=O)(=O)N1CCc2c(COCCN(C)C)cncc2C1 | -104
102 | Cc1ccc(CN2C[C@@H](OCc3ccccn3)[C@H]3COC[C@H]32)o1 | -114
103 | O=C(c1cccnc1)N1CCN2C[C@H](OCc3ccccc3)C[C@H]2C1 | -75.2
104 | O=C(Cc1cccs1)N1C[C@@H]2CN(Cc3ccoc3)CCO[C@@H]2C1 | -70.8
105 | CN(C)CCNCCC(c1ccccc1)C1CCOC(C)(C)C1 (stereo not drawn) | -5.67
106 | CN(C)C(=O)CN1C(=O)[C@@H]2CC[C@H]1CN(Cc1ccccc1C#N)C2 | 1.22
107 | O=c1c2c[nH]c(N3CCOCC3)nc-2cn1C1CCS(=O)(=O)C1 (stereo not drawn) | 3.41
108 | O=S(=O)(c1ccccc1)N1C2CCC(O)(CC2)C1CN1CCOCC1 (stereo not drawn) | -4.65
